This excerpt belongs to a sample that is enriched for hits.
A1 apoptosis 2 – A1 inhibitors via caspase activation, primary screen, cell-based, luminescence, HTS, two replicates. MEF A1-2A-BIM cells, caspase-Glo luminescence, 3 h; percent of clofoctol response, DMSO zero. caspase activation, % (test concentration not listed). 24,000 tested, under 10 active; in the data active = caspase activation above about 5.9%; inconclusive = no clear call, values can overlap the other calls; inactive = below about 2.2%
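System: mouse embryonic fibroblasts co-expressing A1 and BIM (A1-2A-BIM), primed for A1 dependence; amount: 2500 cells/well; doses: 50 nL pinned compound; schedule: cells settled overnight, compound exposure 3 h at 37 °C, 5% CO2; detection: Caspase-Glo 3/7 luminescence, 1 h at room temperature; read-out: Caspase-3/7 activation, seen as rise in luminescence signal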
T cruzi HTS – inhibitors of intracellular Trypanosoma cruzi, primary screen, cell-based, plate reader, single point, set 2; hit rate 4.9% among 22,000; activity score (inhibition), % at 5.01 µM; AID 651903, 2012; intracellular Trypanosoma cruzi in host cells; in the data active = activity score above about 55%; inconclusive = no clear call, values can overlap the other calls;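 also: parasites and compound incubated about four days before reading; 0% = median of neutral control wells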
INS-1E rescue – protection of INS-1E cells from cytokine death, primary screen, ATP luminescence, single point. INS-1E cytokine-induced death, 48 h; normalised: neutral wells 0, positive control 100. protection from cytokine-induced ATP loss, % at 10 µM. hit rate 0.1% among 20,000. AID 488910, 2010;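 active = mean replicate protection from cytokine-induced ATP loss at least 50% and at least 75% of replicates each reaching 50%; inconclusive = meets only one of the two criteria, mean or replicate share; inactive = fails both the mean and replicate share criteria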
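Test system: INS-1E rat cells | Quantity: 8000 cells per well | Medium: Phenol-red-free RPMI with 5% fetal bovine serum | Reagent: Cytokine cocktail of IFN-γ, TNF-α and IL-1β | Doses: One compound concentration, pin transfer | Timing: 48 h co-treatment, 10 min post-lysis read | Technique: Luminescent ATP assay (CellTiter-Glo)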
* marks the source's active call; other numbers are inactive results; u = inconclusive; x = no result given.

SMILES	A1 apoptosis 2	T cruzi HTS	INS-1E rescue
Cc1ccc(S(=O)(=O)Nc2ccc3c(c2)CC(=O)N([C@H](C)CO)C[C@@H](C)[C@@H](CN(C)CC2CCCCC2)O3)cc1	x	26	-6
C[C@@H]1CN([C@H](C)CO)C(=O)Cc2cc(NS(=O)(=O)c3ccc(F)cc3)ccc2O[C@H]1CN(C)Cc1ccc(-c2ccccc2)cc1	x	62*	-13
COc1ccc(S(=O)(=O)Nc2ccc3c(c2)C(=O)N([C@H](C)CO)C[C@@H](C)[C@H](CN(C)Cc2ccc(C(F)(F)F)cc2)O3)cc1	0	5	x
CC(C)=CCC[C@H](C)C/C=N/NC(=O)CCCCCCC(=O)Nc1ccccc1O	-2	4	6
COc1cccc(S(=O)(=O)N(C)C[C@@H]2Oc3ncc(-c4cccc(F)c4)cc3C(=O)N([C@H](C)CO)C[C@@H]2C)c1	x	30	x
Cc1noc(C)c1S(=O)(=O)Nc1ccc2c(c1)CC(=O)N([C@H](C)CO)C[C@@H](C)[C@H](CN(C)Cc1ccc(C(=O)Nc3ccccc3N)cc1)O2	-1	28	-2
C[C@H](CO)N1C[C@H](C)[C@H](CN(C)C)Oc2ncc(C#Cc3ccccc3)cc2C1=O	0	78*	x
CC1(C)COC(CCC/C=N/NC(=O)CCCCCCC(=O)O)OC1	x	-27	1
Cc1ccc(S(=O)(=O)N(C)C[C@H]2Oc3ccc(NS(=O)(=O)c4ccccc4)cc3C(=O)N([C@H](C)CO)C[C@@H]2C)cc1	2	20	-7
C[C@@H]1CN([C@@H](C)CO)C(=O)Cc2cc(NC(=O)Nc3ccc(C(F)(F)F)cc3)ccc2O[C@@H]1CN(C)S(=O)(=O)c1ccc(Cl)cc1	x	81*	-23
COc1ccc(S(=O)(=O)Nc2ccc3c(c2)C(=O)N([C@H](C)CO)C[C@@H](C)[C@H](CN(C)Cc2ccc(C(F)(F)F)cc2)OCCCC[C@@H](C)O3)cc1	0	x	x
C[C@@H]1CCCCO[C@H](CN(C)Cc2ccc(Cl)c(Cl)c2)[C@H](C)CN([C@@H](C)CO)C(=O)c2cc(NC(=O)NC3CCCCC3)ccc2O1	0	x	x
C[C@H](CO)N1C[C@H](C)[C@H](CN(C)Cc2ccc(C(=O)Nc3ccccc3N)cc2)Oc2ccc(NC(=O)Nc3ccc4c(c3)OCO4)cc2C1=O	0	74*	-3
Cc1ccc(S(=O)(=O)Nc2ccc3c(c2)C(=O)N([C@H](C)CO)C[C@H](C)[C@H](CN(C)S(=O)(=O)c2ccc(Cl)cc2)O3)cc1	x	47*	x
C[C@@H]1CN([C@@H](C)CO)C(=O)c2cccc(NC(=O)c3ccncc3)c2O[C@H]1CN(C)Cc1ccc(C(F)(F)F)cc1	0	77*	4
NCCCCCCNC(=O)[C@@H]1C[C@@H]2C(=O)NCC(=O)N2[C@@H]1c1cccc(OCCO)c1	-1	x	x
Cc1ccsc1/C=N\NC(=O)CCCCCC(=O)NO	x	3	118*
C[C@H]1CN([C@@H](C)CO)C(=O)Cc2cc(NC(=O)NC3CCCCC3)ccc2O[C@@H]1CN(C)S(=O)(=O)c1cccs1	1	-6	2
COc1ccc(NC(=O)Nc2ccc3c(c2)CC(=O)N([C@H](C)CO)C[C@@H](C)[C@H](CN(C)Cc2ccc(Oc4ccccc4)cc2)O3)cc1	x	10	-25
C[C@@H]1CN([C@H](C)CO)C(=O)c2cc(NC(=O)Nc3cccc4ccccc34)ccc2O[C@H]1CN(C)Cc1ccc(-c2ccccc2)cc1	0	86*	-12
C[C@H]1CN([C@@H](C)CO)C(=O)Cc2cc(NC(=O)Nc3ccccc3)ccc2O[C@@H]1CN(C)Cc1ccc(Oc2ccccc2)cc1	x	49	-26
C[C@H]1CN([C@@H](C)CO)C(=O)c2cc(NC(=O)Cc3ccccc3)ccc2O[C@H]1CN(C)S(=O)(=O)c1cccs1	x	-7	-6
CC(C)(C)OC(=O)NC/C=N/NC(=O)c1ccccn1	-1	12	-2
Cc1ccc(S(=O)(=O)Nc2cccc3c2O[C@@H](CN(C)S(=O)(=O)c2ccc(Cl)cc2)[C@@H](C)CN([C@H](C)CO)C3=O)cc1	x	58*	-22
C[C@H](CO)N1C[C@H](C)[C@@H](CN(C)Cc2ccc3c(c2)OCO3)Oc2ccc(N(C)C)cc2CC1=O	0	x	x
SMILES	A1 apoptosis 2	T cruzi HTS	INS-1E rescue
Cc1ccc(S(=O)(=O)Nc2ccc3c(c2)CC(=O)N([C@H](C)CO)C[C@@H](C)[C@H](CN(C)CC2CCCCC2)O3)cc1	-1	85*	-6
Cc1ccc(S(=O)(=O)N(C)C[C@@H]2Oc3ncc(C#CCN(C)C)cc3C(=O)N([C@H](C)CO)C[C@@H]2C)cc1	x	23	x
COc1ccc(C#Cc2cnc3c(c2)C(=O)N([C@H](C)CO)C[C@H](C)[C@H](CN(C)S(=O)(=O)c2ccccc2)O3)cc1OC	-1	37	x
O=C(NO)c1cccc(C(=O)N/N=C/c2cccc(Br)c2)c1	0	1	-9
COc1cc(Cl)c(/C=N/NC(=O)CCCCCCC(=O)Nc2ccccc2O)c(Cl)c1OC	x	-12	3
COc1ccc(S(=O)(=O)N(C)C[C@H]2Oc3ccc(NS(=O)(=O)c4ccc(Cl)cc4)cc3CC(=O)N([C@H](C)CO)C[C@H]2C)cc1	x	67*	-8
COc1ccc(CN(C)C[C@@H]2Oc3ccc(NS(=O)(=O)c4ccc(C)cc4)cc3CC(=O)N([C@H](C)CO)C[C@H]2C)cc1	x	68*	8
O=C(O)CCCCCCC(=O)N/N=C/c1ccccc1Cl	x	-17	13
C[C@@H]1CN([C@H](C)CO)C(=O)Cc2cc(NC(=O)Cc3cn(C)c4ccccc34)ccc2O[C@@H]1CN(C)S(=O)(=O)c1ccc(Cl)cc1	x	67*	3
O=C(CCCCC(=O)N/N=C/c1cccc(B(O)O)c1)NO	0	x	x
O=C(CCCCCC(=O)N/N=C/c1c[nH]c2ccccc12)NO	x	-1	91*
Cc1cc(C(=O)Nc2cccc3c2O[C@@H](CN(C)C(=O)Nc2ccccc2)[C@@H](C)CN([C@H](C)CO)C3=O)n(C)n1	-1	61*	4
C[C@@H]1CN([C@@H](C)CO)C(=O)Cc2cc(NC(=O)Nc3ccc4c(c3)OCO4)ccc2O[C@@H]1CN(C)C(=O)Nc1ccc(C(F)(F)F)cc1	x	7	-10
C[C@H](CO)N1C[C@H](C)[C@@H](CN(C)CC2CCCCC2)Oc2ccc(NS(=O)(=O)c3ccc(Cl)cc3)cc2CC1=O	0	x	x
O=C(CCCCCCC(=O)Nc1ccccc1O)N/N=C/c1ccc2c(c1)OCCO2	x	13	9
COc1cccc(S(=O)(=O)N(C)C[C@@H]2Oc3ncc(C#Cc4ccc(OC)c(OC)c4)cc3C(=O)N([C@H](C)CO)C[C@@H]2C)c1	-1	35	-10
